Among the data in ChEMBL document CHEMBL3853277, “Efficient Synthesis of Glaziovianin A Isoflavone Series from Dill and Parsley Extracts and Their in Vitro/in Vivo Antimitotic Activity” (J Nat Prod, 2016) are IC50 and EC values, retold here.

A short description of experiment [1]: Growth inhibition of human PBMC cells measured after 48 hrs by MTS assay. In kind it is cell-based. In a few lines: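 PBMCs from healthy volunteers by Ficoll-Paque density separation, washed in RPMI 1640, cultured in RPMI 1640 with 10% heat-inactivated FBS at 37 °C, 5% CO2. Seeded 1 × 10^4 cells/well, treated 48 h at 0.01−100 μM, 0.1% DMSO control, quadruplicate wells; MTS read at 490 nm; IC50 by sigmoidal fitting, three experiments.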

Experiment [2] can be described thus: Growth inhibition of human A549 cells by MTS assay. In kind it is functional, cell-based. The gist of the method:
(§1)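 Cancer lines grown in their own media with 10% FBS at 37 °C, 5% CO2; 1 × 10^4 cells/well treated 48 h at 0.01−100 μM (DMSO stocks, 0.1% DMSO control), quadruplicate wells. MTS reagent 1−4 h, absorbance 490 nm. IC50 by sigmoidal fitting; mean ± SD of three independent experiments.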
In general terms: Tetrazolium assays rely on reduction of a dye to a coloured formazan, in cell work by metabolically active cells.

Experiment [3] is described as follows: Growth inhibition of human MDA-MB-231 cells measured after 48 hrs by MTS assay. The experiment is classed as functional, cell-based. The settings on record: MDA-MB-231, 48 h. In a few lines: as §1
Experiment [4] relates to Paracentrotus lividus. Nature of the experiment: Antimitotic activity against sea urchin Paracentrotus lividus L embryo assessed as induction of cleavage arrest. In kind it is functional. In a few lines: (§2)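 Gametes collected by intracoelomic 0.5 M KCl injection; fertilized eggs (8−15 min postfertilization) exposed in seawater to 2-fold decreasing concentrations, up to 2000 embryos/mL, room temperature. Stocks 10 mM in DMSO diluted 10-fold in 96% EtOH. Cleavage alteration/arrest scored at 2.5−5.5 h; effective threshold concentration reported, duplicate measurements.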

The test system of experiment [5] is Paracentrotus lividus. Nature of the experiment: Antimitotic activity against sea urchin Paracentrotus lividus L embryo assessed as induction of embryo spinning. In kind it is functional. In a few lines:
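Hatched free-swimming blastulae (8−9 h postfertilization) exposed to 2-fold decreasing concentrations in seawater, room temperature; DMSO stock diluted 10-fold in 96% EtOH. Observed to four-arm pluteus (34−36 h); spinning on well bottom without forward movement scored as microtubule destabilization; effective threshold concentration, duplicate measurements.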

Experiment [6] is described as follows: Growth inhibition of human HCT116 cells measured after 48 hrs by MTS assay. The conditions noted are these: HCT-116, 48 h. In kind it is functional, cell-based. The gist of the method:
as §1

Experiment [7] in a line: Growth inhibition of human PC3 cells measured after 48 hrs by MTS assay. The experiment is classed as functional, cell-based. The conditions noted are these: PC-3, 48 h. The gist of the method:
as §1

A short description of experiment [8]: Growth inhibition of human DU145 cells measured after 48 hrs by MTS assay. In kind it is functional, cell-based. The conditions noted are these: DU-145, 48 h. In a few lines:
as §1

Experiment [9] concerns Paracentrotus lividus. Nature of the experiment: Antimitotic activity in sea urchin Paracentrotus lividus L embryo assessed as induction of cleavage alteration. The experiment is classed as functional. The gist of the method:
as §2

Experiment [10] can be described thus: Growth inhibition of human A375 cells measured after 48 hrs by MTS assay. The settings on record: A-375, 48 h. The experiment is classed as functional, cell-based. In a few lines:
as §1

Experiment [11] is described as follows: Growth inhibition of human SKOV3 cells measured after 48 hrs by MTS assay. In kind it is functional, cell-based. The settings on record: SK-OV-3, 48 h. In a few lines: as §1
Experiment [12] deals with Paracentrotus lividus. Nature of the experiment: Antimitotic activity against sea urchin Paracentrotus lividus L embryo assessed as induction of tuberculate egg formation. In kind it is functional. The gist of the method: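 Fertilized eggs were exposed 8−15 min post-fertilization to 2-fold decreasing concentrations, as a monolayer of up to 2000 embryos/mL in filtered seawater at room temperature. The 10 mM DMSO stock was diluted 10-fold in 96% EtOH. Cleavage alteration or arrest was scored by light microscopy at 2.5−5.5 h post-fertilization, and the effective threshold concentration was recorded from duplicate measurements.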

Bounds are passed on as bounds.

The term IC50 denotes the midpoint of a concentration-inhibition curve. For the molecule `COc1cc2occ(-c3cc(OC)c(OC)c(OC)c3OC)c(=O)c2cc1OC`, the IC50 in experiment [1], in [2], in experiment [3], in experiment [6], in experiment [7] and in [8] was above 10 µM throughout. The concentration for half-maximal inhibition (IC50) in experiment [10] and in experiment [11] was above 10 µM throughout. Also, the EC with Paracentrotus lividus [4], in the experiment with Paracentrotus lividus [5] and in the experiment with Paracentrotus lividus [9] was above 4 µM in each case.

In the case of `COc1ccc(-c2coc3cc(OC)c(OC)cc3c2=O)cc1`, the IC50 in experiment [1], in [2], in [3], in [6], in experiment [7] and in experiment [8] was above 10 µM each time. Further, the half-maximal inhibitory concentration (IC50) in [10] and in [11] was above 10 µM in each case. Moreover, the EC with Paracentrotus lividus [5] was above 5 µM; in the experiment on Paracentrotus lividus [12], 1 µM; with Paracentrotus lividus [9] it was 0.2 µM.

In the case of `COc1ccc(-c2coc3cc(OC)c(OC)cc3c2=O)cc1OC`, the 50% inhibitory concentration (IC50) in experiment [1], in experiment [2], in experiment [3], in experiment [6], in experiment [7] and in experiment [8] was above 10 µM each time. Besides, the IC50 in experiment [10] and in [11] was above 10 µM in each case. The figures for the EC in the experiment with Paracentrotus lividus [4], in the experiment on Paracentrotus lividus [5] and with Paracentrotus lividus [9] were above 4 µM, above 4 µM and 4 µM, respectively.

Consider `COc1ccc(-c2coc3c(OC)c(OC)c(OC)cc3c2=O)cc1OC`, for which the EC in the experiment with Paracentrotus lividus [4] is above 4 µM; in the experiment on Paracentrotus lividus [5], above 4 µM; in the experiment with Paracentrotus lividus [9] it was 4 µM.

For `COc1cc2occ(-c3cc(OC)c4c(c3)OCO4)c(=O)c2cc1OC`, the 50% inhibitory concentration (IC50) in [1], in experiment [2], in [3], in experiment [6], in [7] and in experiment [8] was above 10 µM each time. Also, the IC50 was 6.1 µM in [10] and above 10 µM in [11]. In addition, the results for the EC in the experiment on Paracentrotus lividus [5], with Paracentrotus lividus [12] and with Paracentrotus lividus [9] were above 5 µM, 1 µM and 0.1 µM, respectively.

Consider `COc1ccc(-c2coc3c(OC)c4c(c(OC)c3c2=O)OCO4)cc1OC`, for which the IC50 in experiment [1], in experiment [2], in experiment [3], in [6], in experiment [7] and in experiment [8] was above 10 µM in each case. Moreover, the concentration for half-maximal inhibition (IC50) in experiment [10] and in experiment [11] was above 10 µM each time. Also, the EC in the experiment on Paracentrotus lividus [4], in the experiment on Paracentrotus lividus [5] and in the experiment on Paracentrotus lividus [9] was above 4 µM throughout.

Consider `COc1cc2occ(-c3cc(OC)c(OC)c(OC)c3)c(=O)c2cc1OC`, for which the IC50 was above 10 µM in experiment [1]; above 10 µM in [2]; above 10 µM in experiment [3]; 2.8 µM in experiment [6]; 5.1 µM in [7]; 4.9 µM in [8]. The IC50 in experiment [10] is 3.2 µM; in experiment [11], 4.3 µM. Besides, the EC with Paracentrotus lividus [5] is above 5 µM; in the experiment on Paracentrotus lividus [12], 1 µM; in the experiment on Paracentrotus lividus [9], 0.2 µM.

As to `COc1cc2occ(-c3cc4c(c(OC)c3OC)OCO4)c(=O)c2cc1OC`, the IC50 in experiment [1] is above 10 µM; in [2] it was above 10 µM; in experiment [3] it was 7.1 µM; in [6], 3.4 µM; in [7], 7.3 µM; in experiment [8] it was 6.4 µM. Moreover, the results for the IC50 in [10] and in [11] were 1.7 µM and above 10 µM, respectively. Besides, the figures for the EC in the experiment on Paracentrotus lividus [5], with Paracentrotus lividus [12] and in the experiment with Paracentrotus lividus [9] were above 5 µM, 5 µM and 0.5 µM, respectively.

On to `COc1cccc(-c2coc3cc(OC)c(OC)cc3c2=O)c1`, for which the half-inhibitory concentration (IC50) in [1], in experiment [2], in [3], in [6], in experiment [7] and in experiment [8] was above 10 µM each time. Moreover, the IC50 in experiment [10] and in experiment [11] was above 10 µM in each case. The EC is above 4 µM with Paracentrotus lividus [4], above 5 µM with Paracentrotus lividus [5] and 2 µM in the experiment with Paracentrotus lividus [9].

On to `COc1ccc(-c2coc3cc(OC)c(O)cc3c2=O)cc1`, for which the EC with Paracentrotus lividus [5] is above 5 µM; in the experiment with Paracentrotus lividus [12] it was 4 µM; with Paracentrotus lividus [9], 1 µM.

As for `COc1ccc(-c2coc3cc(OC)c(OC)c(OC)c3c2=O)cc1`, the EC in the experiment with Paracentrotus lividus [4], with Paracentrotus lividus [5] and in the experiment on Paracentrotus lividus [9] was above 4 µM throughout.

As for `COc1ccc(/C=C\c2cc(OC)c(OC)c(OC)c2)cc1OP(=O)([O-])[O-].[Na+].[Na+]` [FOSBRETABULIN DISODIUM], the IC50 in experiment [1] was 0.17 µM; in experiment [2] it was 0.0234 µM; in experiment [3] it was 0.0028 µM; in experiment [6], 0.0016 µM; in [7] it was 0.0062 µM; in experiment [8], 0.0014 µM. For the same molecule, the IC50 is 0.0016 µM in [10] and 0.0077 µM in experiment [11]. In addition, the values for the EC with Paracentrotus lividus [4], with Paracentrotus lividus [5] and in the experiment on Paracentrotus lividus [9] were 0.01 µM, 0.05 µM and 0.005 µM, respectively.

Turning to `COc1cc2occ(-c3cc(OC)c4c(c3OC)OCO4)c(=O)c2cc1OC` [GLAZIOVIANIN A], the half-inhibitory concentration (IC50) in [1] was above 10 µM; in [2], 1.1 µM; in [3], 2.2 µM; in [6], 0.69 µM; in experiment [7], 0.83 µM; in experiment [8], 0.87 µM. The IC50 was 0.27 µM in experiment [10] and 0.43 µM in experiment [11]. Besides, the EC with Paracentrotus lividus [4] was 0.5 µM; in the experiment with Paracentrotus lividus [5], 4 µM; with Paracentrotus lividus [9], 0.05 µM.
